What was measured:
Type in all cases: functional, cell-based
A549 = experiment: Cytotoxicity against human A549 cells assessed as reduction in cell viability after 72 hrs by MTT assay; details: A549, 72 h
In short: (§1)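 Human cancer cells grown in 96-well plates and exposed for 72 h at 37 °C under 5% CO2. Survival rates read by MTT assay, with doxorubicin as positive control. IC50 reported as the mean of triplicate determinations.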

HCT-116 = experiment: Cytotoxicity against human HCT116 cells assessed as reduction in cell viability after 72 hrs by MTT assay; details: HCT-116, 72 h; in short: as §1
MDA-MB-231 = experiment: Cytotoxicity against human MDA-MB-231 cells assessed as reduction in cell viability after 72 hrs by MTT assay; details: MDA-MB-231, 72 h; in short: as §1
BEL-7404 tumor cell line = experiment: Cytotoxicity against human Bel7404 cells assessed as reduction in cell viability after 72 hrs by MTT assay; details: BEL-7404, 72 h; in short: as §1

Structure (SMILES)	IC50 (A549) [µM]	IC50 (HCT-116) [µM]	IC50 (MDA-MB-231) [µM]	IC50 (BEL-7404 tumor cell line) [µM]
C/C=C(/C)C(=O)O[C@H]1[C@@H](O)[C@@H]2[C@H](OC(=O)[C@H]2COC)[C@@H](OC(=O)/C(C)=C\C)[C@@](C)(O)C(=O)CC[C@H]1C (relative stereo)	> 100	36.4	> 100	88.1
C=C1C(=O)O[C@H]2[C@H]1[C@@H](O)[C@]1(O)O[C@@H](C[C@H]1C)C[C@](C)(O)[C@@H]2OC(=O)C(C)C	> 100	> 100	> 100	81.9
C/C=C(/C)C(=O)O[C@H]1[C@@H](O)[C@@H]2[C@H](OC(=O)[C@H]2COC)[C@@H](OC(=O)C(C)C)[C@@](C)(O)C(=O)CC[C@H]1C	> 100	49.6	> 100	71.7
C/C=C(/C)C(=O)O[C@H]1[C@@H](O)[C@@H]2[C@H](OC(=O)[C@H]2COC)[C@@H](OC(=O)C(C)CC)[C@@](C)(O)C(=O)CC[C@H]1C (relative stereo)	90.4	58	> 100	62.9
C=C1C(=O)O[C@H]2[C@H]1[C@H](O)[C@]1(O)O[C@@H](C[C@H]1C)C[C@](C)(O)[C@@H]2OC(=O)/C(C)=C\C	> 100	37.5	> 100	69.6
C=C1C(=O)O[C@H]2[C@H]1[C@H](OC(=O)C(C)C)C(=O)[C@H](C)CCC[C@](C)(O)[C@@H]2OC(=O)C(C)C	29.9	2.65	7.48	7.32
COc1cccc2c1C(=O)c1c(O)c3c(c(O)c1C2=O)C[C@@](O)(C(=O)CO)C[C@@H]3O[C@H]1C[C@H](N)[C@H](O)[C@H](C)O1 [DOXORUBICIN]	0.015	0.007	0.13	0.13
C=C1C(=O)O[C@H]2[C@H]1[C@H](O)[C@H](OC(=O)/C(C)=C\C)[C@H](C)CCC(=O)[C@](C)(O)[C@@H]2OC(=O)C(C)C	12.1	0.87	2.02	1.8
C=C1C(=O)O[C@H]2[C@H]1[C@@H](O)[C@]1(O)O[C@@H](C[C@H]1C)C[C@](C)(O)[C@@H]2OC(=O)/C(C)=C\C (relative stereo)	> 100	> 100	> 100	56.4
C/C=C(/C)C(=O)O[C@@H]1[C@H]2OC(=O)[C@@H](COC)[C@@H]2[C@H](O)[C@H](OC(=O)CC(C)C)[C@H](C)CCC(=O)[C@]1(C)O	> 100	71.5	> 100	79
C=C1C(=O)O[C@H]2[C@H]1[C@H](OC(=O)/C(C)=C\C)C(=O)[C@H](C)CCC[C@](C)(O)[C@@H]2OC(=O)C(C)C (relative stereo)	18.4	5.51	7.53	7.35

From ChEMBL document CHEMBL4041470, “Isolation, Structure Elucidation, and Absolute Configuration of Highly Oxygenated Germacranolides from Carpesium cernuum” (J Nat Prod, 2016)
